Test results: ChEMBL document CHEMBL6109036, “Azo derivatives of monoterpenes as anti-Helicobacter pylori agents: from synthesis to structure-based target investigation” (RSC Med Chem, 2025)
Converted amounts (≈) assume the structure as drawn.

What was measured:
Format in all cases: functional
[1] = tested on: Helicobacter pylori; assay: Bactericidal against Helicobacter pylori Clinical isolate F4 measured after 72 hrs of incubation under microaerophilic conditions by modified broth dilution method; conditions: read-out: MBC99.9
In short: (§1)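 H. pylori (NCTC 11637, F1, 23, F4). Wells with no visible growth in the MIC assay spotted (10 μL) onto Skirrow agar. Plates incubated 72 h at 37 °C, microaerophilic, 100% humidity. MBC = concentration killing 99.9% of the initial inoculum. Triplicate, on at least three different days.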

[2] = tested on: Helicobacter pylori; assay: Anti-bacterial activity against Helicobacter pylori Clinical isolate 23 measured after 72 hrs incubation by modified broth dilution method
[3] = tested on: Helicobacter pylori; assay: Bactericidal activity against Helicobacter pylori Clinical isolate F1 measured after 72 hrs of incubation under microaerophilic conditions by modified broth dilution method; conditions: read-out: MBC99.9; in short: as §1
[4] = tested on: Helicobacter pylori; assay: Bactericidal against Helicobacter pylori measured after 72 hrs of incubation under microaerophilic conditions by modified broth dilution method
In short: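 Wells with no visible growth in the MIC assay spotted (10 μL) onto Skirrow agar. Plates incubated 72 h at 37 °C, microaerophilic, 100% humidity. Triplicate, on at least three different days.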

[5] = tested on: Helicobacter pylori; assay: Anti-bacterial activity against Helicobacter pylori NCTC 11637 measured after 72 hrs incubation by modified broth dilution method
[6] = tested on: Helicobacter pylori; assay: Anti-bacterial activity against Helicobacter pylori measured after 72 hrs incubation by modified broth dilution method
[7] = tested on: Helicobacter pylori; assay: Anti-bacterial activity against Helicobacter pylori Clinical isolate F1 measured after 72 hrs incubation by modified broth dilution method
[8] = tested on: Helicobacter pylori; assay: Anti-bacterial activity against Helicobacter pylori Clinical isolate F4 measured after 72 hrs incubation by modified broth dilution method
[9] = tested on: Helicobacter pylori; assay: Bactericidal activity against Helicobacter pylori NCTC 11637 measured after 72 hrs of incubation under microaerophilic conditions by modified broth dilution method; conditions: read-out: MBC99.9; in short: as §1
[10] = tested on: Helicobacter pylori; assay: Bactericidal activity against Helicobacter pylori Clinical isolate 23 measured after 72 hrs of incubation under microaerophilic conditions by modified broth dilution method; conditions: read-out: MBC99.9; in short: as §1

SMILES | MBC [1] | MIC [2] | MBC [3] | MBC90 [4] | MIC [5] | MIC50 [6] | MIC90 [6] | MIC [7] | MIC [8] | MBC [9] | MBC [10] | MBC ([4]; Helicobacter pylori, read-out: MBC99.9)
Cc1cc(O)c(C(C)C)cc1/N=N/c1ccccc1Cl | 4 µg/mL (≈ 13.9 µM) | 4 µg/mL (≈ 13.9 µM) | 4 µg/mL (≈ 13.9 µM) | 8 µg/mL (≈ 27.7 µM) | 4 µg/mL (≈ 13.9 µM) | 4 µg/mL (≈ 13.9 µM) | 4 µg/mL (≈ 13.9 µM) | 4 µg/mL (≈ 13.9 µM) | 4 µg/mL (≈ 13.9 µM) | 4 µg/mL (≈ 13.9 µM) | 8 µg/mL (≈ 27.7 µM) | 
Cc1cc(OC(=S)N(C)C)c(C(C)C)cc1/N=N/c1ccc([N+](=O)[O-])cc1 | > 128 µg/mL | > 128 µg/mL | > 128 µg/mL | >128 µg/mL | > 128 µg/mL | > 128 µg/mL | > 128 µg/mL | > 128 µg/mL | > 128 µg/mL | > 128 µg/mL | > 128 µg/mL | 
COc1ccc(/N=N/c2cc(C(C)C)c(OC(=S)N(C)C)cc2C)cc1 | 128 µg/mL (≈ 345 µM) | 128 µg/mL (≈ 345 µM) | > 128 µg/mL | >128 µg/mL | > 128 µg/mL | 128 µg/mL (≈ 345 µM) | > 128 µg/mL | 128 µg/mL (≈ 345 µM) | 128 µg/mL (≈ 345 µM) | > 128 µg/mL | 128 µg/mL (≈ 345 µM) | 
COc1ccc(/N=N/c2cc(C(C)C)c(OC(C)=O)cc2C)cc1 | 128 µg/mL (≈ 392 µM) | 64 µg/mL (≈ 196 µM) | 128 µg/mL (≈ 392 µM) | 128 µg/mL (≈ 392 µM) | 128 µg/mL (≈ 392 µM) | 64 µg/mL (≈ 196 µM) | 128 µg/mL (≈ 392 µM) | 128 µg/mL (≈ 392 µM) | 64 µg/mL (≈ 196 µM) | 128 µg/mL (≈ 392 µM) | 64 µg/mL (≈ 196 µM) | 
COc1ccc(/N=N/c2cc(C(C)C)c(O)cc2C)cc1 | 2 µg/mL (≈ 7.03 µM) | 4 µg/mL (≈ 14.1 µM) | 4 µg/mL (≈ 14.1 µM) | 4 µg/mL (≈ 14.1 µM) | 4 µg/mL (≈ 14.1 µM) | 4 µg/mL (≈ 14.1 µM) | 4 µg/mL (≈ 14.1 µM) | 4 µg/mL (≈ 14.1 µM) | 2 µg/mL (≈ 7.03 µM) | 4 µg/mL (≈ 14.1 µM) | 4 µg/mL (≈ 14.1 µM) | 
COc1ccc(/N=N/c2cc(C(C)C)c(OC)cc2C)cc1 | 128 µg/mL (≈ 429 µM) | > 128 µg/mL | > 128 µg/mL | >128 µg/mL | > 128 µg/mL | 128 µg/mL (≈ 429 µM) | > 128 µg/mL | 128 µg/mL (≈ 429 µM) | 128 µg/mL (≈ 429 µM) | > 128 µg/mL | > 128 µg/mL | 
COc1cc(C)c(/N=N/c2ccc([N+](=O)[O-])cc2)cc1C(C)C | > 128 µg/mL | > 128 µg/mL | > 128 µg/mL | >128 µg/mL | > 128 µg/mL | > 128 µg/mL | > 128 µg/mL | > 128 µg/mL | > 128 µg/mL | > 128 µg/mL | > 128 µg/mL | 
Cc1c(/N=N/c2ccccc2Cl)cc(C(C)C)c(O)c1/N=N/c1ccccc1Cl | > 128 µg/mL | 128 µg/mL (≈ 300 µM) | > 128 µg/mL | >128 µg/mL | > 128 µg/mL | 128 µg/mL (≈ 300 µM) | > 128 µg/mL | 128 µg/mL (≈ 300 µM) | 128 µg/mL (≈ 300 µM) | > 128 µg/mL | > 128 µg/mL | 
Cc1cc(OC(=O)N(C)C)c(C(C)C)cc1/N=N/c1ccc([N+](=O)[O-])cc1 | 128 µg/mL (≈ 346 µM) | > 128 µg/mL | 128 µg/mL (≈ 346 µM) | 128 µg/mL (≈ 346 µM) | > 128 µg/mL | > 128 µg/mL | > 128 µg/mL | 128 µg/mL (≈ 346 µM) | 128 µg/mL (≈ 346 µM) | 128 µg/mL (≈ 346 µM) | 128 µg/mL (≈ 346 µM) | 
COc1ccc(/N=N/c2cc(C(C)C)c(O)c(/N=N/c3ccc(OC)cc3)c2C)cc1 | > 128 µg/mL | 128 µg/mL (≈ 306 µM) | > 128 µg/mL | >128 µg/mL | > 128 µg/mL | 128 µg/mL (≈ 306 µM) | > 128 µg/mL | 128 µg/mL (≈ 306 µM) | 128 µg/mL (≈ 306 µM) | > 128 µg/mL | > 128 µg/mL | 
CC(=O)Oc1cc(C)c(/N=N/c2ccc([N+](=O)[O-])cc2)cc1C(C)C | > 128 µg/mL | 128 µg/mL (≈ 375 µM) | 128 µg/mL (≈ 375 µM) | >128 µg/mL | > 128 µg/mL | 128 µg/mL (≈ 375 µM) | > 128 µg/mL | 128 µg/mL (≈ 375 µM) | > 128 µg/mL | > 128 µg/mL | 128 µg/mL (≈ 375 µM) | 
COc1ccc(/N=N/c2cc(C(C)C)c(OC(=O)N(C)C)cc2C)cc1 | 64 µg/mL (≈ 180 µM) | 64 µg/mL (≈ 180 µM) | > 128 µg/mL | 128 µg/mL (≈ 360 µM) | 128 µg/mL (≈ 360 µM) | > 128 µg/mL | 128 µg/mL (≈ 360 µM) | 128 µg/mL (≈ 360 µM) | 64 µg/mL (≈ 180 µM) | 64 µg/mL (≈ 180 µM) | 128 µg/mL (≈ 360 µM) | 
CC1(C)S[C@@H]2[C@H](NC(=O)[C@H](N)c3ccc(O)cc3)C(=O)N2[C@H]1C(=O)O [AMOXICILLIN] | 0.064 µg/mL (≈ 0.175 µM) | 0.016 µg/mL (≈ 0.0438 µM) | 0.064 µg/mL (≈ 0.175 µM) | 0.064 µg/mL (≈ 0.175 µM) | 0.016 µg/mL (≈ 0.0438 µM) | 0.016 µg/mL (≈ 0.0438 µM) | 0.064 µg/mL (≈ 0.175 µM) | 0.064 µg/mL (≈ 0.175 µM) | 0.064 µg/mL (≈ 0.175 µM) | 0.016 µg/mL (≈ 0.0438 µM) | 0.016 µg/mL (≈ 0.0438 µM) | 
Cc1ccc(C(C)C)cc1O [CARVACROL] | 64 µg/mL (≈ 426 µM) | 64 µg/mL (≈ 426 µM) | 64 µg/mL (≈ 426 µM) |  | 64 µg/mL (≈ 426 µM) | 64 µg/mL (≈ 426 µM) | 64 µg/mL (≈ 426 µM) | 64 µg/mL (≈ 426 µM) | 64 µg/mL (≈ 426 µM) | 64 µg/mL (≈ 426 µM) | 64 µg/mL (≈ 426 µM) | 64 µg/mL (≈ 426 µM)
C=CCc1ccc(O)c(OC)c1 [EUGENOL] | 64 µg/mL (≈ 390 µM) | 64 µg/mL (≈ 390 µM) | 128 µg/mL (≈ 780 µM) | 64 µg/mL (≈ 390 µM) | 32 µg/mL (≈ 195 µM) | 64 µg/mL (≈ 390 µM) | 64 µg/mL (≈ 390 µM) | 64 µg/mL (≈ 390 µM) | 64 µg/mL (≈ 390 µM) | 64 µg/mL (≈ 390 µM) | 64 µg/mL (≈ 390 µM) | 
